The source of these data is ChEMBL document CHEMBL1159376, “Potential cancer chemopreventive constituents of the seeds of Dipteryx odorata (tonka bean)” (J Nat Prod, 2003).

Experiment [1] can be described thus: Chemoprevention index, ratio of IC50 for mouse Hepa-1c1c7 cells to drug level required to double quinone reductase activity in mouse Hepa-1c1c7 cells. It is filed as functional.
Experiment [2] is described as follows: Growth inhibition of mouse Hepa-1c1c7 cells. It is filed as functional, cell-based.
Experiment [3] can be described thus: Inhibition of 7,12-dimethylbenz[a]anthracene-induced […] lesions in mouse mammary organ culture model at 10 ug/ml. It is filed as functional. The following applies: Mammary gland. In a few lines: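 Mouse mammary glands in organ culture with 7,12-dimethylbenz[a]anthracene-induced preneoplastic lesions. Samples were tested at 10 µg/mL, with sulforaphane at 1 µg/mL as positive control. The read-out was percent inhibition of lesion formation.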

Experiment [4] can be described thus: tissue or blood. Particulars: Mus musculus, Mammary gland, read-out: INH.

Each structure is given as a SMILES string.

For the compound `COc1cc(/C=C2\Oc3cc(O)ccc3C2=O)ccc1O`, in experiment [1], the Ratio is given as 5.4. This compound also returned an IC50 in experiment [2] of 34.6 µM. For the same compound, the inhibition at 10 µg/mL in experiment [3] came to 48.2%.
As to `COc1cc(C2Oc3c(OC)cc(/C=C/C=O)cc3C2CO)ccc1O` (racemic), the Ratio in experiment [1] is reported as 3.2. For the same compound, in experiment [2], inhibition was half-maximal at 48.5 µM (IC50).
As to `O=C(/C=C/c1ccc(O)cc1)c1ccc(O)cc1O` [ISOLIQUIRITIGENIN], the Ratio in experiment [1] was 7.2. Further, 27.3 µM corresponded to half-maximal inhibition in experiment [2] (IC50). Further, in experiment [3], the inhibition at 10 µg/mL turned out to be 76%.
For the compound `C[S+]([O-])CCCCN=C=S` (centres undefined) [SULFORAPHANE], in experiment [1], the Ratio came out at 7.2. The inhibition at 1 µg/mL in experiment [4] stood at 83.7%. The compound also had an IC50 in experiment [2] of 27.3 µM.
Take `O=C1/C(=C/c2ccc(O)c(O)c2)Oc2cc(O)ccc21` [SULFURETIN]: in experiment [1], the Ratio is listed as 3.8. For the same compound, inhibition in experiment [2] was half-maximal at 78.5 µM (IC50). The compound further returned an inhibition at 10 µg/mL in experiment [3] of 58.5%.

As usually defined, the IC50 is the point on the concentration scale where inhibition reaches its midpoint.
